The data set in a line: Toxicity liver stage against HepG2, at 10uM. The format is cell-based. Also noted: test concentration 10 uM, cell line HepG2-A16-CD81EGFP. The following applies: human, HepG2-A16-CD81EGFP cells; read-out: INHIBITION
A digest of the protocol:
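Uninfected HepG2-A16-CD81EGFP cells, 3 × 10^3 per well, 1536-well, plated on prespotted compound at 10 μM final, parasite-free screening media added to match infected plates; puromycin 10 μM positive, DMSO 0.5% negative; run in parallel with 48 h PbLuc assay at 37 °C, 5% CO2; viability by CellTiter-Glo luminescence, normalized to controls.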

Take `O=C1CO[C@H]2CN(C3CCOCC3)C[C@H]2N1Cc1ccc(F)cc1`: the cytotoxicity at 10 µM was -6.35%.

Regarding `CN(C)CC1CN(Cc2cccc(C(=O)N(C)C)c2)CCO1` (configuration not stated), the cytotoxicity at 10 µM is -0.729%.

On to `C1CC(CN2CCOCC3(CCN(C4CCOCC4)C3)C2)CCO1` (configuration not stated), for which the cytotoxicity at 10 µM was -3.37%.

For the compound `CCCC(CNc1cc(C(C)C)nc2ccnn12)N(C)C` (configuration not stated), the cytotoxicity at 10 µM worked out at 5.6%.

Regarding `O=C(Nc1cn[nH]c1)N1CCN(CCSc2ccccc2)CC1`, the cytotoxicity at 10 µM turned out to be 4.32%.

`COc1ccccc1N1CCN(C(=O)Cn2nccc2C)CC1(C)C`: the cytotoxicity at 10 µM was 11.8%.

For `Cc1nc(C)n(CC2CCCCN2Cc2ncc(C(C)(C)C)o2)n1` (configuration not stated), the cytotoxicity at 10 µM came out at 0.299%.

Take `O=C1CCSCC(C(=O)N2CCC(O)CC2)N1` (configuration not stated): the cytotoxicity at 10 µM is -4.2%.

On to `CC(C)NC(=O)[C@@H]1C[C@@H](N)CN1C(=O)c1cc2c([nH]c1=O)CCCC2`, for which the cytotoxicity at 10 µM is -0.869%.

On to `Cc1ccc(CN2CCn3cc(CNC(=O)c4cnn(C)c4)nc3C2)s1`, for which the cytotoxicity at 10 µM is 1.13%.

For the compound `COC[C@@]12CCO[C@@H]1CCN(Cc1sccc1C)C2`, the cytotoxicity at 10 µM was -109%.

For `N#Cc1c(F)cccc1N1CCCC(C(=O)Nc2nncs2)C1` (configuration not stated), the cytotoxicity at 10 µM amounted to 4.48%.

In the case of `CN(C)C1Cc2ccccc2N(S(=O)(=O)c2ccccc2C#N)C1` (configuration not stated), the cytotoxicity at 10 µM stood at 0.71%.

On to `CN(C)C(C(=O)NCC1(O)CCCCC1)c1cccc(F)c1` (configuration not stated), for which the cytotoxicity at 10 µM is -2.07%.

With `c1ccc(N2CCOC3(CCCN(c4nncs4)C3)C2)nc1` (configuration not stated), the cytotoxicity at 10 µM was 9.17%.

As for `CC(=O)NC1CCN(c2nc(N)nc3c2CCCC3)C1` (configuration not stated), the cytotoxicity at 10 µM came to 0.452%.

Consider `COCCc1noc(CN2CCCC2c2c(C)nn(C)c2OC)n1` (configuration not stated), for which the cytotoxicity at 10 µM was -2.36%.

With `O=C(Cc1ccccc1)N1CCC2(CC(=O)N(c3ccsc3)C2)C1` (configuration not stated), the cytotoxicity at 10 µM is -10.2%.

Consider `CC(C)NC(=O)CCNC(=O)c1c(Br)c2ccccc2n1C`, for which the cytotoxicity at 10 µM is 8.59%.

Regarding `Fc1cccc(CN2C[C@@H]3CN(c4ncccn4)C[C@@H]3C2)c1`, the cytotoxicity at 10 µM stood at 6.81%.

`Cc1cccc(N2CCC(N3CCCC4(CN(C)C(=O)O4)C3)CC2)c1C` (configuration not stated): the cytotoxicity at 10 µM was -12.8%.

Regarding `Cc1cc(=O)n2nc(Oc3cccc(C(N)=O)c3)sc2n1`, the cytotoxicity at 10 µM is -7.88%.

Regarding `CC(C)COc1ccccc1C(N)CC(C)C` (configuration not stated), the cytotoxicity at 10 µM was -5.27%.

Consider `O=C(c1cc2c(s1)CCC2)N1CCCC1c1noc(C2CC2)n1` (configuration not stated), for which the cytotoxicity at 10 µM is -8.18%.

Regarding `Cc1cc(C2CCCN2C(=O)c2cnn(C)c2)on1` (configuration not stated), the cytotoxicity at 10 µM is -1.85%.

Consider `NCC1Cc2cc(-c3nccc(N4CCC(O)CC4)n3)cc(Cl)c2O1` (configuration not stated), for which the cytotoxicity at 10 µM is -4.33%.

Turning to `O=C1NCCN1C1CCN(CCc2cccs2)CC1`, the cytotoxicity at 10 µM was -1.32%.

In the case of `CCc1nnc2ccc(NCC3(N4CCCCC4)CCOCC3)nn12`, the cytotoxicity at 10 µM is -8.39%.

As for `O=C(C1CCCCC1)N1C[C@H]2CNC[C@H]2C1`, the cytotoxicity at 10 µM is -11.9%.

On to `Cc1cc(NC(=O)NCc2ccc(C)s2)no1`, for which the cytotoxicity at 10 µM was -5.29%.

On to `O=C(NCCn1ccnc1)N1CCCN(Cc2cccs2)CC1`, for which the cytotoxicity at 10 µM was -29.7%.

Turning to `CCn1cc(CN2CCN(C(=O)c3cc(Br)cs3)CC2)c(C)n1`, the cytotoxicity at 10 µM came to 4.95%.

As for `O=C(c1ccc[nH]1)N1CCC(c2nccn2Cc2ccncc2)CC1`, the cytotoxicity at 10 µM was -16.8%.

As for `O=c1c2c(ncn1CCO)nc1n2CCC1`, the cytotoxicity at 10 µM was -11.3%.

As for `O=C(c1ccc2c(c1)OCO2)N1C[C@H](OCC2CC2)[C@H]2COC[C@H]21`, the cytotoxicity at 10 µM is -166%.

For `CCc1ocnc1C(=O)Nc1ccc2ccn(CCN(C)C)c2c1`, the cytotoxicity at 10 µM came to 4.81%.

As for `Cc1nnc(NC(=O)NC(C)Cn2cccn2)s1` (configuration not stated), the cytotoxicity at 10 µM is 6.62%.

Consider `O=C1N(CC2CCC2)CCCC12CCN(S(=O)(=O)c1cccnc1)C2` (configuration not stated), for which the cytotoxicity at 10 µM stood at 9.94%.

On to `Cn1cc(CNc2ccc(CCN3CCC(C(N)=O)CC3)cc2)cn1`, for which the cytotoxicity at 10 µM is -6.21%.

For the compound `CN(C)C(=O)CN1CCC2(CC1)CN(S(C)(=O)=O)Cc1ccccc1O2`, the cytotoxicity at 10 µM stood at 0.56%.

For the compound `O=C(Cc1ccccn1)N1CCc2ncnc(NC3CCC3)c2CC1`, the cytotoxicity at 10 µM is 3.25%.

In the case of `O=C(NCCc1ccc(Cl)s1)N1CCS(=O)(=O)CC1`, the cytotoxicity at 10 µM turned out to be 1.92%.

As to `CCC(NC(=O)Nc1ccc(OC)c(C)c1)c1ccncc1` (configuration not stated), the cytotoxicity at 10 µM was -2.07%.

Turning to `CC(C)(C)c1cc(NC(=O)C2CCCO2)n(-c2ccccn2)n1` (configuration not stated), the cytotoxicity at 10 µM is -1.26%.

In the case of `Cc1ncc(CN(C)CC(O)c2ccc(OC(F)(F)F)cc2)s1` (configuration not stated), the cytotoxicity at 10 µM was determined as 9.99%.

As for `COc1ccc(NC(=O)N2CCCC(CO)C2)c(C)c1` (configuration not stated), the cytotoxicity at 10 µM is -8.33%.

On to `CCn1ncc2c1C(COC)CN(Cc1nccs1)C2` (configuration not stated), for which the cytotoxicity at 10 µM stood at 9.41%.

Regarding `CCN(CC)C(=O)C1CCCN1C(=O)c1cccc(-n2cnnn2)c1` (configuration not stated), the cytotoxicity at 10 µM was -14.9%.

Take `CC(C)S(=O)(=O)N1C[C@@H](O)[C@H](N(C)Cc2ccc(F)cc2)C1`: the cytotoxicity at 10 µM stood at 2.51%.

In the case of `CN1CCN(C(=O)COCc2nc(-c3ccncc3)no2)CC1`, the cytotoxicity at 10 µM is 14.6%.

In the case of `Cc1cc(CN2CCN(C(=O)CCCc3nc(C(C)C)no3)CC2)on1`, the cytotoxicity at 10 µM was -9.05%.

With `O=C([C@H]1C[C@H]2OCC[C@H]2N(CC2CC2)C1)N1CCCCO1`, the cytotoxicity at 10 µM was -69.2%.

As for `CN(C)[C@H]1CCCCN(Cc2cnc(NCc3ccccc3)nc2)C1`, the cytotoxicity at 10 µM is 0.166%.

Consider `CCN(C)S(=O)(=O)N1CCC(C(O)c2ccc(Cl)cc2)CC1` (configuration not stated), for which the cytotoxicity at 10 µM worked out at 5.84%.

As for `CC1(NC(=O)CC2CCc3ccccc32)CCOCC1` (configuration not stated), the cytotoxicity at 10 µM came out at 0.995%.

As to `NC(CC1CCCC1)c1ccccc1` (configuration not stated), the cytotoxicity at 10 µM worked out at 5.76%.

For the compound `Cc1cnn(CC2CCCCN2Cc2nc(-c3ccoc3)no2)c1` (configuration not stated), the cytotoxicity at 10 µM was -7.2%.

On to `O=C(O)[C@@H]1CN(C(=O)c2cc(C3CC3)n[nH]2)C[C@H]1c1cccc(F)c1`, for which the cytotoxicity at 10 µM was -9%.

On to `Cc1ccc(CN2CCC(c3cnccn3)CC2)s1`, for which the cytotoxicity at 10 µM is -0.64%.

As to `CN1CCc2nnc(C3CCCN3S(=O)(=O)c3ccc(F)cc3)n2CC1` (configuration not stated), the cytotoxicity at 10 µM was -0.594%.

For the compound `COc1cc(Cl)c(NC(=O)c2cc3c([nH]c2=O)CCCC3=O)cc1OC`, the cytotoxicity at 10 µM is -5.21%.

In the case of `Cc1ccccc1CN(CCN(C)C)Cc1ccc(C(=O)O)cc1`, the cytotoxicity at 10 µM is -1.6%.

As to `O=c1[nH]nc2c(S(=O)(=O)N3CCCCCC3)cccn12`, the cytotoxicity at 10 µM came out at 2.1%.

Consider `CCS(=O)(=O)CC(=O)NC(c1ccccc1)C1CCCCC1` (configuration not stated), for which the cytotoxicity at 10 µM is -4.01%.

Take `Cc1nccc(-c2cccc(NCC(=O)N3CCNC(=O)C3)c2)n1`: the cytotoxicity at 10 µM is -0.797%.

As to `Cc1nc(-c2ccncc2)ncc1C(C)NC(=O)CN1CCCCC1` (configuration not stated), the cytotoxicity at 10 µM was 1.47%.

Turning to `COc1cccc(NC(=O)C(C)Cn2cc(Cl)cn2)c1` (configuration not stated), the cytotoxicity at 10 µM was -1.47%.

As for `Cc1noc(C)c1C(=O)NCCc1cccs1`, the cytotoxicity at 10 µM was found to be 12%.

As to `O=S(=O)(c1cccs1)N1CCN2C[C@H](OCC3CC3)C[C@H]2C1`, the cytotoxicity at 10 µM was found to be 11.9%.

Take `Cc1nc(NCc2ccc(C)o2)cc(C(=O)N2CCOCC2)n1`: the cytotoxicity at 10 µM is -2.03%.

Consider `COc1ccc(N(CCC(N)=O)C(=O)CSc2ccc(Cl)cc2)cc1`, for which the cytotoxicity at 10 µM is -4.37%.

Consider `CN(C)C(=O)Cn1c(C2CC2)c(CN2CCC(O)CC2)c2cccnc21`, for which the cytotoxicity at 10 µM is -4.9%.

As to `Cc1[nH]nc2ncc(C(=O)N3CCN(CC(C)O)CC3)cc12` (configuration not stated), the cytotoxicity at 10 µM was -1.73%.

Regarding `C1CCC(CO[C@@H]2CC[C@H]3[C@H]2OCCN3CC2CCOCC2)C1`, the cytotoxicity at 10 µM came out at 11.4%.

Take `CC(C)c1nc(CSc2nnc(-c3cccs3)n2CC(N)=O)no1`: the cytotoxicity at 10 µM is -142%.

With `Cc1csc(N2CCN(C(=O)Cc3ccc(C)s3)CC2)n1`, the cytotoxicity at 10 µM was -7.05%.

As for `CC(C)CCN1C[C@@H]2C[C@H](C(=O)NCC(C)C)[C@H](C1)O2`, the cytotoxicity at 10 µM was 5.9%.

With `CN1C(=O)C2(CCN(S(=O)(=O)C3CC3)CC2)c2ccccc21`, the cytotoxicity at 10 µM is -5.27%.

Consider `CC(C)c1ccccc1OCCNC(=O)N1CCC(CC(N)=O)CC1`, for which the cytotoxicity at 10 µM worked out at 3.2%.

As to `COc1c(CNCc2ccc(Cn3cccn3)cc2)c(C)nn1C`, the cytotoxicity at 10 µM was 35.5%.

For `O=C(CCc1ccsc1)N1CCCC(n2cncn2)C1` (configuration not stated), the cytotoxicity at 10 µM is -9.47%.

Turning to `Cc1ncncc1C(=O)N1CCCC(n2cccn2)C1` (configuration not stated), the cytotoxicity at 10 µM is -4.77%.

As for `CSCCNC(=O)c1cc(Br)cn1C(C)C`, the cytotoxicity at 10 µM was -1.16%.

In the case of `Cn1c2ccc(F)cc2c2ncn(CCN3CCOCC3)c(=O)c21`, the cytotoxicity at 10 µM was 18.2%.

Turning to `Cc1ccc2c(n1)N(C)CCN(C(=O)C1CC1)C2`, the cytotoxicity at 10 µM was -2.15%.

Take `CO[C@H]1CN(CC2CCOCC2)[C@@H]2CCCO[C@H]12`: the cytotoxicity at 10 µM was -100%.

Regarding `CNc1nc(C)c(C(=O)N2C[C@@H]3CC[C@H]2CN(c2cnccn2)C3)s1`, the cytotoxicity at 10 µM was determined as 13.6%.

For `O=S(=O)(C1CC1)N1CCc2onc(COc3ccccn3)c2C1`, the cytotoxicity at 10 µM is -4.38%.

Turning to `CCS(=O)(=O)N1CCCCC1c1nc(C(C)C)no1` (configuration not stated), the cytotoxicity at 10 µM was determined as 13.6%.

`O=C(NCCc1c[nH]c2ccccc12)C1CCC(Cn2cnnn2)CC1` (configuration not stated): the cytotoxicity at 10 µM was -12.7%.

`CC(CCc1ccc(F)c(F)c1)NS(=O)(=O)Cc1ccon1` (configuration not stated): the cytotoxicity at 10 µM was -7.97%.

As for `Cc1cccnc1NCCNC(=O)C1CCN(C(=O)N(C)C)CC1`, the cytotoxicity at 10 µM is 1.99%.

On to `CCOCC(O)CN1CCN(C(=O)c2cc(C)ccc2F)CC1` (configuration not stated), for which the cytotoxicity at 10 µM is 5.71%.

Consider `CNc1nc(C(=O)N2CCN(c3ccc(Cl)c(Cl)c3)CC2)cs1`, for which the cytotoxicity at 10 µM came to 13.9%.

For `Cc1ccc2c(c1)OC1(NC2=O)C(=O)N(C)c2ccccc21` (configuration not stated), the cytotoxicity at 10 µM was -23.8%.

With `O=C(NCCCO)NCCc1cc(F)ccc1F`, the cytotoxicity at 10 µM is 2.37%.

For `NC(=O)C1CCN(C(=O)c2cc(-n3cnnn3)ccc2Cl)CC1`, the cytotoxicity at 10 µM turned out to be 12.4%.
